What is called IC50 is the concentration that gives 50% inhibition. A high value points to a need for much substance. Usually TGI stands for the concentration at which net growth stops. A low value points to more potent growth arrest.

Consider 17 compounds from ChEMBL document CHEMBL1151741, “Aryl bis(diazeniumdiolates): potent inducers of S-glutathionylation of cellular proteins and their in vitro antiproliferative activities” (J Med Chem, 2008).

Test [1] can be described thus: Nitric oxide release measured per mole of compound at pH 7.4 in presence of glutathione. In outline: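 Compound stock was injected into 0.1 M phosphate buffer, pH 7.4, containing 4 mM GSH and 50 μM DTPA, sparged with inert gas. NO was followed by chemiluminescence at 37 °C until the signal returned to baseline (25 min – 5 h). The integrated curve gave mol NO per mol compound.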

For test [2], the system named is HL-60. The test can be described thus: Antiproliferative activity against human HL-60 cells after 72 hrs by MTT assay. As to conditions: HL-60, 72 h. It counts as functional, cell-based. The essentials: (§1)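 Cells kept in RPMI 1640 with 10% fetal calf serum, penicillin/streptomycin and 2 mM glutamine at 37 °C, 5% CO2. Seeded at 10⁴ per well and grown 24 h. Increasing drug concentrations (from 10 mM DMSO stocks, diluted in PBS) were added for 72 h at 37 °C. Proliferation was read by MTT. Six repeats per concentration, at least two independent experiments. IC50 is 50% proliferation inhibition; TGI is total growth inhibition.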
On the technique in general: Formazan colour is commonly taken as a measure of viable cells.

In test [3] the test system is U-937. In words: Antiproliferative activity against human U937 cells after 72 hrs by MTT assay. It is filed as functional, cell-based. As to conditions: U-937, 72 h. The essentials:
as §1

The nature of test [4]: Antiproliferative activity against human H441 cells after 72 hrs by MTT assay. It is filed as functional, cell-based. Particulars: NCI-H441, 72 h. In outline: as §1
Test [5] relates to A549. The test can be described thus: Antiproliferative activity against human A549 cells after 72 hrs by MTT assay. It is filed as functional, cell-based. As to conditions: A549, 72 h. In outline:
as §1

Test [6] in a line: Antiproliferative activity against human HCT 116 cells after 72 hrs by MTT assay. It is filed as functional, cell-based. As to conditions: HCT-116, 72 h. In outline: as §1
For test [7], the system named is HCT-15. The test can be described thus: Antiproliferative activity against human HCT-15 cells after 72 hrs by MTT assay. It is filed as functional, cell-based. As to conditions: HCT-15, 72 h. In outline: as §1
Test [8] relates to HT-29. In words: Antiproliferative activity against human HT-29 cells after 72 hrs by MTT assay. It is filed as functional, cell-based. Particulars: HT-29, 72 h. The essentials:
as §1

Test [9] has as its system OVCAR-3. In words: Antiproliferative activity against human OVCAR-3 cells after 72 hrs by MTT assay. It counts as functional, cell-based. As to conditions: OVCAR-3, 72 h. In outline: as §1
The test system of test [10] is OVCAR-5. The test can be described thus: Antiproliferative activity against human OVCAR5 cells after 72 hrs by MTT assay. Particulars: OVCAR-5, 72 h. It is filed as functional, cell-based. The essentials: as §1
Test [11] deals with PC-3. In words: Antiproliferative activity against human PC-3 cells after 72 hrs by MTT assay. Particulars: PC-3, 72 h. It counts as functional, cell-based. In outline:
as §1

Test [12] relates to HL-60. In words: Induction of protein S-glutathionylation in human HL-60 cell lysate at 5 uM. It counts as functional, cell-based. The essentials:
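Equal numbers of HL-60 cells in complete RPMI medium were given 5 μM compound or a DMSO vehicle control. Cells were lysed in pH 7.2 Hepes/NP-40/deoxycholate buffer with protease inhibitors. 10 μg of protein was run on SDS-PAGE under nonreducing conditions and blotted to PVDF. Blots were probed with anti-glutathione monoclonal antibody (1:1000, 3 h, room temperature), then HRP secondary, with ECL detection. Blots were stripped and reprobed for β-actin as a loading control.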

Each structure is given as a SMILES string. Active and inactive are the calls of the source. No cut-off for these calls is given here.

In the case of `CN(C)/[N+]([O-])=N/Oc1cc(O/N=[N+](\[O-])N2CCCC2CO)c([N+](=O)[O-])cc1[N+](=O)[O-]` (centres undefined), the Activity in [1] worked out at 3 mol/mol. For the same compound, the half-inhibitory concentration (IC50) was determined as 1 µM in [2]; 0.8 µM in test [3]; 2.1 µM in test [4]; 5.1 µM in [5]; 1.6 µM in test [6]; 1.7 µM in test [7]. The 50% inhibitory concentration (IC50) in test [8] was found to be 2.4 µM; in test [9], 1.7 µM; in test [10], 2.5 µM; in test [11], 3.3 µM. The TGI came out at 2 µM in test [2]; 1.2 µM in [3]; 4.5 µM in test [4]; 6 µM in test [5]; 3.6 µM in test [6]; 3.3 µM in test [7]. Further, the total growth inhibition concentration (TGI) in test [8] turned out to be 4.5 µM; in [9], 3.8 µM; in [10], 4 µM; in [11], 7 µM. For the same compound, in test [12], the result was Active.
Regarding `CCN(CC)/[N+]([O-])=N/Oc1cc(O/N=[N+](\[O-])N(C)C)c([N+](=O)[O-])cc1[N+](=O)[O-]`, in test [1], the Activity turned out to be 3.8 mol/mol. In [2], this compound showed an IC50 of 1 µM and a total growth inhibition concentration (TGI) of 2.3 µM. Moreover, in test [12], the result was Active.
The matching figures for `CN(C)/[N+]([O-])=N/Oc1cc(O/N=[N+](\[O-])N2CCCC2)c([N+](=O)[O-])cc1[N+](=O)[O-]`: 3.6 mol/mol, 2.3 µM, 4.9 µM and “Active”.
Turning to `CCN(CC)C(=O)N1CCN(/[N+]([O-])=N/Oc2cc(O/N=[N+](\[O-])N(CC)CC)c([N+](=O)[O-])cc2[N+](=O)[O-])CC1`, the Activity in test [1] stood at 3 mol/mol. In [2], this compound gave an IC50 of 2.9 µM and a TGI greater than 10 µM. Besides, in test [12], the result was Active.
The matching figures for `CCN(CC)/[N+]([O-])=N/Oc1cc(O/N=[N+](\[O-])N2CCCC2CO)c([N+](=O)[O-])cc1[N+](=O)[O-]` (centres undefined): 3 mol/mol, 1.8 µM, 4 µM and “Active”.
The matching figures for `CCCOC(=O)N1CCN(/[N+]([O-])=N/Oc2cc(O/N=[N+](\[O-])N(C)C)c([N+](=O)[O-])cc2[N+](=O)[O-])CC1`: 3.7 mol/mol, 1.6 µM, 3.9 µM and “Active”.
The matching figures for `CN(C)/[N+]([O-])=N/Oc1cc(O/N=[N+](\[O-])N2CCN(c3ncccn3)CC2)c([N+](=O)[O-])cc1[N+](=O)[O-]`: 3.5 mol/mol, 1.2 µM, 5 µM and “Active”.
Consider `CCOC(=O)N1CCN(/[N+]([O-])=N/Oc2cc(O/N=[N+](\[O-])N3CCN(C(=O)N(CC)CC)CC3)c([N+](=O)[O-])cc2[N+](=O)[O-])CC1`, for which the Activity in [1] stood at 2.9 mol/mol. Also, the IC50 came to 0.9 µM in [2]; 0.9 µM in test [3]; 1.7 µM in test [4]; 3.9 µM in [5]; 1.5 µM in test [6]; 1.6 µM in test [7]. In addition, the IC50 amounted to 2.5 µM in test [8], 1.4 µM in [9], 1.9 µM in test [10] and 3.3 µM in [11]. Further, the TGI in [2] came to 3 µM; in test [3] it was 3 µM; in [4], 4 µM; in test [5] it was 10 µM; in test [6] it was 4 µM; in test [7] it was 4.5 µM. Further, the TGI is 6.5 µM in test [8], 4 µM in test [9], 5.5 µM in test [10] and 8 µM in test [11]. Moreover, the result in [12] was Active.
With `CCOC(=O)N1CCN(/[N+]([O-])=N/Oc2cc(O/N=[N+](\[O-])N(C)C)c([N+](=O)[O-])cc2[N+](=O)[O-])CC1`, the Activity in test [1] came out at 2.7 mol/mol. Further, the concentration for half-maximal inhibition (IC50) in test [2] was determined as 1.2 µM; in test [3], 1.3 µM; in test [4] it was 5 µM; in test [5], 9.1 µM; in [6], 2.4 µM; in test [7], 2.5 µM. Besides, the IC50 in test [8] was 4.5 µM; in test [9], 1.3 µM; in test [10] it was 3.3 µM; in [11], 5 µM. Further, the total growth inhibition concentration (TGI) in test [2] was 2 µM; in test [3], 3 µM; in test [4], 7 µM; in [5], greater than 30 µM; in [6], 4 µM; in test [7] it was 4 µM. For the same compound, the TGI in test [8] amounted to 10 µM; in test [9] it was 2.3 µM; in [10] it was 9 µM; in test [11], 7 µM. The result in test [12] was Active.
Take `CC1CCCCN1/[N+]([O-])=N/Oc1cc(O/N=[N+](\[O-])N(C)C)c([N+](=O)[O-])cc1[N+](=O)[O-]` (centres undefined): in [1], the Activity came out at 3 mol/mol. In [2], the IC50 came to 1.5 µM and net growth stopped (TGI) at 4.9 µM. Also, the result in test [12] was Active.
On to `CNc1ccc(C(=O)Oc2cc(O/N=[N+](\[O-])N(C)C)c([N+](=O)[O-])cc2[N+](=O)[O-])cc1`, for which the Activity in [1] came to 1.4 mol/mol. In addition, the TGI was greater than 10 µM in [2]; 5.5 µM in [3]; greater than 10 µM in [4]; greater than 10 µM in test [5]; greater than 10 µM in test [6]; greater than 10 µM in [7]. In addition, the TGI is greater than 10 µM in [8], 9.5 µM in test [9], greater than 10 µM in test [10] and greater than 10 µM in test [11]. Also, the IC50 in test [3] is 2.7 µM; in [4] it was 4.9 µM; in [5], greater than 10 µM; in [6] it was 5.5 µM; in test [7] it was 5.7 µM; in test [8], 7 µM. For the same compound, the figures for the 50% inhibitory concentration (IC50) in test [9], in test [10] and in [11] were 5 µM, 7.8 µM and greater than 10 µM, respectively. Besides, in [12], the outcome was Active.
Turning to `CCN(CC)C(=O)N1CCN(/[N+]([O-])=N/Oc2cc(O/N=[N+](\[O-])N(C)C)c([N+](=O)[O-])cc2[N+](=O)[O-])CC1`, the Activity in test [1] turned out to be 3.5 mol/mol. Besides, in test [2], 1.9 µM corresponded to half-maximal inhibition (IC50) and total growth inhibition (TGI) required 4.9 µM. Besides, the outcome in test [12] was Active.
Take `CN(C)/[N+]([O-])=N/Oc1cc(O/N=[N+](\[O-])N2CCCCC2)c([N+](=O)[O-])cc1[N+](=O)[O-]`: in test [1], the Activity came out at 3.7 mol/mol. For the same compound, in test [2], the 50% inhibitory concentration (IC50) was 1.7 µM and the total growth inhibition concentration (TGI) was 4.9 µM. For the same compound, in [12], the result was Active.
The matching figures for `O=[N+]([O-])c1cc([N+](=O)[O-])c(O/N=[N+](\[O-])N2CCC[C@H]2CO)cc1O/N=[N+](\[O-])N1CCC[C@H]1CO`: 2.5 mol/mol, 4 µM, greater than 10 µM and “Active”.
As to `O=C(O)[C@@H]1CCCN1/[N+]([O-])=N/Oc1cc(O/N=[N+](\[O-])N2CCC[C@H]2C(=O)O)c([N+](=O)[O-])cc1[N+](=O)[O-]`, the Activity in test [1] is 3.5 mol/mol. In test [2], the 50% inhibitory concentration (IC50) was 9.6 µM and the TGI was greater than 10 µM. Moreover, the result in test [12] was inactive.
The matching figures for `CCCCOC(=O)N1CCN(/[N+]([O-])=N/Oc2cc(O/N=[N+](\[O-])N(C)C)c([N+](=O)[O-])cc2[N+](=O)[O-])CC1`: 3.1 mol/mol, 0.9 µM, 2.7 µM and “Active”.
The matching figures for `CCOC(=O)N1CCN(/[N+]([O-])=N/Oc2cc(O/N=[N+](\[O-])N(CC)CC)c([N+](=O)[O-])cc2[N+](=O)[O-])CC1`: 3.1 mol/mol, 2.1 µM, 5 µM and “Active”.
